Data from ChEMBL document CHEMBL1124108, “Antihypertensive thiadiazoles. 2. Vasodilator activity of some 2-aryl-5-guanidino-1,3,4-thiadiazoles” (1988).

Experiments:
Rattus norvegicus [1] = assay: Maximum percentage reduction in mean blood pressure and heart rate in metacorticoid (DOCA) hypertensive rats at a standard intraperitoneal dose of 100 mg/kg; type: functional
Rattus norvegicus [2] = assay: Increase in diastolic blood pressure at 0.03 ug/kg intravenous dosing of angiotensin in pithed rats; type: functional, Artery
Summary of the method: (§1)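 The pithed-rat preparation was used: male rats (200-300 g) got drug or isotonic saline ip in groups of five, 2 h beforehand (one reference agent 1 h). Doses were 50, 25 or 5 mg/kg. Rats were under halothane, cannulated, pithed and ventilated with room air. Noradrenaline (0.1-1.0 µg/kg) or angiotensin (0.03-0.3 µg/kg) was injected iv, and the increase in diastolic pressure was recorded in mmHg.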

Rattus norvegicus [3] = assay: Increase in diastolic blood pressure at 0.1 ug/kg intravenous dosing of angiotensin in pithed rats; type: functional, Artery; summary of the method: as §1
Rattus norvegicus [4] = assay: Increase in diastolic blood pressure at 0.1 ug/kg intravenous dosing of noradrenaline in pithed rats; type: functional, Artery; summary of the method: as §1
Rattus norvegicus [5] = assay: Increase in diastolic blood pressure at 0.3 ug/kg intravenous dosing of angiotensin in pithed rats; type: functional, Artery; summary of the method: as §1
Rattus norvegicus [6] = assay: Increase in diastolic blood pressure at 0.3 ug/kg intravenous dosing of noradrenaline in pithed rats; type: functional, Artery; summary of the method: as §1
Rattus norvegicus [7] = species: Rattus norvegicus; assay: Increase in diastolic blood pressure at 1 Htz electrical stimulation in the pithed rats; type: functional, Artery
Summary of the method: (§2)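 Male rats (200-300 g) were given drug or isotonic saline ip, in groups of five, 2 h before pithing (one reference agent 1 h before). Doses were 50 or 25 mg/kg, or 5 mg/kg for the reference agent. Rats were put under halothane, tracheally cannulated, pithed through the left orbit and ventilated with room air at 50 strokes/min. After iv tubocurarine (1 mg/kg), the whole sympathetic outflow was stimulated at 1, 3 or 6 Hz (0.5 ms, 20 V, 15 s). The rise in diastolic pressure was recorded in mmHg.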

Rattus norvegicus [8] = assay: Increase in diastolic blood pressure at 1.0 ug/kg intravenous dosing of noradrenaline in pithed rats; type: functional, Artery; summary of the method: as §1
Rattus norvegicus [9] = species: Rattus norvegicus; assay: Increase in diastolic blood pressure at 3 Htz electrical stimulation in the pithed rats; type: functional, Artery; summary of the method: as §2
Rattus norvegicus [10] = species: Rattus norvegicus; assay: Increase in diastolic blood pressure at 6 Htz electrical stimulation in the pithed rats; type: functional, Artery; summary of the method: as §2
Rattus norvegicus [11] = assay: Maximum percentage reduction in mean arterial blood pressure in metacorticoid (DOCA) hypertensive rats at a standard oral dose of 100 mg/kg; type: functional
Summary of the method: (§3)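 Rats were DOCA hypertensive. For oral dosing, food was withdrawn 18 h before; rats dosed ip were not starved. The vehicle was isotonic saline. Pressure was recorded by transducer under minimal restraint: twice before dosing, then at 1, 2, 3, 5 and 22 h. MABP was taken as diastolic + one-third pulse pressure. The value is the maximum % fall from the mean of the two pretreatment readings, n = 3-5.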

Rattus norvegicus [12] = assay: Maximum percentage reduction in mean arterial blood pressure in metacorticoid (DOCA) hypertensive rats at a standard oral dose of 50 mg/kg; type: functional; summary of the method: as §3
Rattus norvegicus [13] = assay: Summation of percentage reductions, compared to pretreatment controls, in MABP of DOCA hypertensive rats at 1,2,3,5,8 hr after the 50 mg/kg oral dose.; type: functional
Summary of the method: (§4)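 DOCA hypertensive rats (n = 5) were dosed orally. MABP (diastolic + one-third pulse pressure) was read before dosing and at 1, 2, 3, 5 and 8 h. The value is the sum of the % reductions from pretreatment control over these five time points.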

Rattus norvegicus [14] = assay: Summation of percentage reductions, compared to pretreatment controls, in MABP of DOCA hypertensive rats at 1,2,3,5,8 hr after the 100 mg/kg oral dose.; type: functional; summary of the method: as §4
Rattus norvegicus [15] = assay: Maximum percentage reduction in mean blood pressure in metacorticoid (DOCA) hypertensive rats at a standard intraperitoneal dose of 100 mg/kg; type: functional; summary of the method: as §3
Rattus norvegicus [16] = assay: Increase in diastolic blood pressure at r 0.3 ug/kg intravenous dosing of noradrenaline in pithed rats; type: functional, Artery; summary of the method: as §1
Rattus norvegicus [17] = assay: Maximum percentage reduction in mean blood pressure in metacorticoid (DOCA) hypertensive rats at a standard oral dose of 10 mg/kg; type: functional; summary of the method: as §3
Rattus norvegicus [18] = assay: Increase in diastolic blood pressure for 0.1 ug/kg intravenous dosing of angiotensin in pithed rats; type: functional, Artery; summary of the method: as §1
Rattus norvegicus [19] = assay: Increase in diastolic blood pressure for 0.1 ug/kg intravenous dosing of noradrenaline in pithed rats; type: functional, Artery; summary of the method: as §1
Rattus norvegicus [20] = assay: Increase in diastolic blood pressure for 0.3 ug/kg intravenous dosing of noradrenaline in pithed rats; type: functional, Artery; summary of the method: as §1
Rattus norvegicus [21] = species: Rattus norvegicus; assay: Increase in diastolic blood pressure for 1 Htz electrical stimulation in the pithed rats; type: functional, Artery; summary of the method: as §2
Rattus norvegicus [22] = species: Rattus norvegicus; assay: Increase in diastolic blood pressure for 3 Htz electrical stimulation in the pithed rats; type: functional, Artery; summary of the method: as §2
Rattus norvegicus [23] = species: Rattus norvegicus; assay: Increase in diastolic blood pressure for 6 Htz electrical stimulation in the pithed rats; type: functional, Artery; summary of the method: as §2
Rattus norvegicus [24] = assay: Increase in diastolic blood pressure for 0.3 ug/kg intravenous dosing of angiotensin in pithed rats; type: functional, Artery; summary of the method: as §1
Rattus norvegicus [25] = assay: Increase in diastolic blood pressure for 1.0 ug/kg intravenous dosing of noradrenaline in pithed rats; type: functional, Artery; summary of the method: as §1
Rattus norvegicus [26] = assay: Increase in diastolic blood pressure for 0.03 ug/kg intravenous dosing of angiotensin in pithed rats; type: functional, Artery; summary of the method: as §1
Rattus norvegicus [27] = assay: Maximum percentage reduction in mean blood pressure in metacorticoid (DOCA) hypertensive rats at a standard oral dose of 100 mg/kg; type: functional; summary of the method: as §3
Rattus norvegicus [28] = assay: Maximum percentage reduction in mean blood pressure in metacorticoid (DOCA) hypertensive rats at a standard oral dose of 50 mg/kg; type: functional; summary of the method: as §3

COc1ccc(-c2nnc(N=C(N)N)s2)cc1.Cl
Reduction (Rattus norvegicus [1]): 28%

Cc1ccccc1-c1nnc(N=C(N)N)s1.Cl
Increase in blood pressure (Rattus norvegicus [2]): 2 mmHg | Increase in blood pressure (Rattus norvegicus [3]): 9 mmHg | Increase in blood pressure (Rattus norvegicus [4]): 12 mmHg | Increase in blood pressure (Rattus norvegicus [5]): 22 mmHg | Increase in blood pressure (Rattus norvegicus [6]): 23 mmHg | Increase in blood pressure (Rattus norvegicus [7]): 13 mmHg | Increase in blood pressure (Rattus norvegicus [8]): 39 mmHg | Increase in blood pressure (Rattus norvegicus [9]): 29 mmHg | Increase in blood pressure (Rattus norvegicus [10]): 35 mmHg | Reduction (Rattus norvegicus [11]): 41% | Reduction (Rattus norvegicus [12]): 36% | Summation MABP (Rattus norvegicus [13]): 115 | Summation MABP (Rattus norvegicus [14]): 167

Cl.N=C(N)Nc1nnc(-c2ccc(Cl)cc2)s1
Reduction (Rattus norvegicus [15]): 18%

Cc1ccccc1-c1nnc(NC2=NCCN2)s1.Cl
Increase in blood pressure (Rattus norvegicus [2]): 15 mmHg | Increase in blood pressure (Rattus norvegicus [3]): 27 mmHg | Increase in blood pressure (Rattus norvegicus [4]): 10 mmHg | Increase in blood pressure (Rattus norvegicus [5]): 43 mmHg | Increase in blood pressure (Rattus norvegicus [7]): 17 mmHg | Increase in blood pressure (Rattus norvegicus [8]): 44 mmHg | Increase in blood pressure (Rattus norvegicus [9]): 34 mmHg | Increase in blood pressure (Rattus norvegicus [10]): 45 mmHg | Increase in blood pressure (Rattus norvegicus [16]): 21 mmHg | Reduction (Rattus norvegicus [11]): 43% | Reduction (Rattus norvegicus [12]): 28% | Summation MABP (Rattus norvegicus [13]): 117 | Summation MABP (Rattus norvegicus [14]): 194

Nc1cc(N2CCCCC2)nc(N)[n+]1[O-] [MINOXIDIL]
Reduction (Rattus norvegicus [17]): 42%

CCCC/N=C(/N)Nc1nnc(-c2ccccc2C)s1.Cl
Increase in blood pressure (Rattus norvegicus [3]): 23 mmHg | Increase in blood pressure (Rattus norvegicus [6]): 42 mmHg | Increase in blood pressure (Rattus norvegicus [9]): 20 mmHg | Reduction (Rattus norvegicus [11]): 39% | Reduction (Rattus norvegicus [12]): 31% | Summation MABP (Rattus norvegicus [13]): 126 | Summation MABP (Rattus norvegicus [14]): 159

COCC/N=C(/N)Nc1nnc(-c2ccccc2C)s1.Cl
Increase in blood pressure (Rattus norvegicus [18]): 28 mmHg | Increase in blood pressure (Rattus norvegicus [19]): 13 mmHg | Increase in blood pressure (Rattus norvegicus [20]): 25 mmHg | Increase in blood pressure (Rattus norvegicus [21]): 30 mmHg | Increase in blood pressure (Rattus norvegicus [22]): 52 mmHg | Increase in blood pressure (Rattus norvegicus [23]): 65 mmHg | Increase in blood pressure (Rattus norvegicus [24]): 44 mmHg | Increase in blood pressure (Rattus norvegicus [25]): 45 mmHg | Increase in blood pressure (Rattus norvegicus [26]): 14 mmHg | Summation MABP (Rattus norvegicus [13]): 113 | Reduction (Rattus norvegicus [27]): 37% | Reduction (Rattus norvegicus [28]): 29% | Summation MABP (Rattus norvegicus [14]): 157

N=C(N)Nc1nnc(-c2c(Cl)cccc2Cl)s1
Reduction (Rattus norvegicus [1]): 34%
